Consider seven compounds from ChEMBL document CHEMBL4402562, “Discovery of Novel Peptidomimetic Boronate ClpP Inhibitors with Noncanonical Enzyme Mechanism as Potent Virulence Blockers in Vitro and in Vivo” (J Med Chem, 2020).

pEC50, pIC50: −log10 of the molar value. Calls of active or inactive are those of the source. No cut-off for these calls is given here.

By pEC50 is commonly meant the EC50 on a negative log10 scale, so that one unit is a factor of ten. As usually defined, the GI50 is the concentration that inhibits growth by half. By ΔTm is commonly meant the change in melting temperature against a reference sample. A word on the pIC50: it is the negative decadic logarithm of the IC50, by convention in mol/L. By HC50 is commonly meant the concentration that lyses half of the red blood cells.

Data set [1] concerns the target T1, ATP-dependent Clp protease proteolytic subunit (Staphylococcus aureus (strain NCTC 8325)) (UniProt Q2G036).
T1 sequence (whole entry): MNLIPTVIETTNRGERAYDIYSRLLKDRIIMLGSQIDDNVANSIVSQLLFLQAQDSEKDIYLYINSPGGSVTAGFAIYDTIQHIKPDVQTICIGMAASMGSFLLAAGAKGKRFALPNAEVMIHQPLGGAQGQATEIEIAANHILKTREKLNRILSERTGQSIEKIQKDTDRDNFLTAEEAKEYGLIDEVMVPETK
The experiment in a line: Inhibition of N-terminal His6-sumo-tagged full length Staphylococcus aureus ClpP expressed in Escherichia coli […] assessed as enzyme activity recovery level at 20-fold molar excess pre-incubated for 10 mins before Suc-LY-AMC addition and measured after 1 hr followed by dialysis up to 72 hrs by fluorescence based assay relative to control. More on the design: scale not given: the % may be the effect or the level left. Put shortly:
(§1)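 ClpP (1 μM, 100 mM Hepes pH 7.0, 100 mM NaCl) incubated 1 h at RT with 20-fold molar excess inhibitor or DMSO. Dialyzed at 4 °C, buffer changed after 6 h and then every 24 h. Aliquots assayed for peptidase activity with Suc-LY-AMC. Thrice, single sample.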

For data set [2], the target named is T1, ATP-dependent Clp protease proteolytic subunit (Staphylococcus aureus (strain NCTC 8325)). The experiment in a line: Inhibition of N-terminal His6-sumo-tagged full length Staphylococcus aureus ClpP expressed in Escherichia coli […] (DE3) assessed as Kinact/Ki ratio […] and measured after 1 hr by fluorescence based assay.
The target in data set [3] is T2, ATP-dependent Clp protease proteolytic subunit (Staphylococcus aureus (strain NCTC 8325), UniProt Q2G036).
T2 sequence (Q2G036 whole entry): T1 sequence (whole entry)
The experiment in a line: Inhibition of ClpP in methicillin-resistant Staphylococcus aureus ATCC 33591 assessed as reduction in bacteria-induced hemolysis of sheep erythrocytes by measuring hemoglobin release incubated for 15 mins.

A short description of data set [4]: Cytotoxicity in human HepG2 cells assessed as reduction in cell viability incubated for 24 hrs by MTT assay. It is filed as cell-based. A digest of the protocol:
(§2)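 MTT assay. HeLa (3×10^3 cells) or HepG2 (4×10^3 cells) seeded in DMEM and grown 24 h, then given compound for a further 24 h. Absorbance read at 570 nm against DMSO wells. GI50 from dose-response fit; three experiments, triplicate wells.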
(Formazan colour is commonly taken as a measure of viable cells.)

Data set [5] can be described thus: Cytotoxicity in human HeLa cells assessed as reduction in cell viability incubated for 24 hrs by MTT assay. Format: cell-based. Put shortly:
as §2

Data set [6] has as its target T1, ATP-dependent Clp protease proteolytic subunit (Staphylococcus aureus (strain NCTC 8325)). The experiment in a line: Binding affinity to N-terminal His6-sumo-tagged full length Staphylococcus aureus ClpP expressed in Escherichia coli […] assessed as change in melting temperature at 100 uM by differential scanning calorimetry analysis. Put shortly: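 DSC: SaClpP at 0.5 mg/mL (25 μM) incubated at RT with 100 μM inhibitor in assay buffer. Scanned at 1 °C/min over 30–90 °C, with a buffer-buffer scan subtracted. Tm taken as the thermogram peak maximum. Run once, single sample.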
For orientation: Differential scanning calorimetry records heat flow against a reference as temperature is scanned.

Data set [7] shares this target. Put plainly: (§3) Inhibition of N-terminal His6-sumo-tagged full length Staphylococcus aureus ClpP expressed in Escherichia coli […] pre-incubated for 10 mins before Suc-LY-AMC addition and measured after 1 hr by fluorescence based assay. Put shortly:
(§4)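 SaClpP (1 μM monomer) in 100 mM Hepes pH 7.0, 100 mM NaCl. Preincubated 10 min at RT with inhibitor, two-fold dilutions over 8 steps from 100 μM. Suc-LY-AMC at 200 μM, 380/440 nm recorded for 1 h at 37 °C, slopes normalized to DMSO. For kinact/Ki, inhibitor premixed with substrate and reaction started by enzyme, fitted by least squares. Thrice, triplicate wells.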

Data set [8] concerns the target T2, ATP-dependent Clp protease proteolytic subunit. The data set is described as §3. A digest of the protocol:
as §4

Data set [9] relates to Staphylococcus aureus. The experiment in a line: Inhibition of Staphylococcus aureus ClpXP expressed in Escherichia coli […] at 1 to 100 uM using FITC-casein substrate in presence of ATP-regenerating system incubated for 50 mins by fluorescence based assay. A digest of the protocol: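 3.6 μM SaClpP with 3 μM SaClpX in 25 mM Hepes pH 7.5, 20 mM MgCl2, 30 mM KCl, 0.03% Tween 20, 10% glycerol, 2 mM DTT. ATP regeneration: 4 mM ATP, 20 U/mL creatine kinase, 16 mM creatine phosphate. FITC-casein 0.048 mg/mL, 494/521 nm for 50 min; slope 300–1200 s vs DMSO. Thrice, triplicate wells.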

A short description of data set [10]: Induction of hemolysis in sheep erythrocytes by measuring hemoglobin release incubated for 15 mins. Format: cell-based, Ovis aries, Erythrocyte. Put shortly: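 Serially diluted compound mixed directly with 2% sheep erythrocytes in 10 mM Tris pH 7.4, 0.9% NaCl. Buffer served as negative and water as positive control. After 1,500 rpm, 15 min spin, released hemoglobin read at 545 nm. Three experiments, triplicate tubes.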

Data set [11] has as its system Staphylococcus aureus. Put plainly: Growth inhibition of methicillin-resistant Staphylococcus aureus ATCC 33591 up to 64 uM incubated for 18 hrs by broth microdilution method. Format: functional, organism-based. A digest of the protocol: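 MRSA ATCC 33591 at ~5×10⁵ CFU/mL in MHB with graded compound concentrations vs DMSO; OD600 growth curves over 18 h; three experiments, triplicate wells. MIC by CLSI broth microdilution in CAMHB, 0.5-256 µg/mL, 18 h at 37 °C, lowest concentration with no visible growth.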

Data set [12] concerns the target T1, ATP-dependent Clp protease proteolytic subunit (Staphylococcus aureus (strain NCTC 8325)). Put plainly: Inhibition of N-terminal His6-sumo-tagged full length Staphylococcus aureus ClpP expressed in Escherichia coli […] at 20-fold molar excess pre-incubated for 10 mins before Suc-LY-AMC addition and measured after 1 hr followed by dialysis for 72 hrs by fluorescence based assay relative to control. A digest of the protocol:
as §1

Data set [13] addresses Coagulation factor X (Homo sapiens) (UniProt P00742). Put plainly: Inhibition of human F10a up to 100 uM pre-incubated for 10 mins before Pefachrome Fxa addition and measured after […] based assay.
Data set [14] in a line: Inhibition of human ClpP (57 to 277 residues) expressed in Escherichia coli […] pre-incubated for 10 mins before Ac-WLA-AMC addition and measured after 1 hr by fluorescence based assay relative to control. A digest of the protocol: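 hClpP (3.5 μM monomer) in 25 mM Tris-HCl pH 8.0, 100 mM KCl. Preincubated 10 min at RT with inhibitor, two-fold dilutions over 8 steps from 100 μM. Then 100 μM Ac-WLA-AMC, 380/440 nm for 1 h at 37 °C, slopes normalized to DMSO. Thrice, triplicate wells.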

Data set [15] can be described thus: Inhibition of AlgW (unknown origin) up to 100 uM pre-incubated for 10 mins before Abz-T-V-A-W-pNA addition and measured after 1 hr by fluorescence based assay.
Data set [16] deals with 20S proteasome (Homo sapiens) (UniProt P49721+P20618+P28074+P28062+P28065+P28072+P25786+P25787+P25788+P25789+P28066+P60900+O14818+Q8TAA3+P40306+A5LHX3+P49720+P28070+Q99436). The experiment in a line: Inhibition of 20S proteasome (unknown origin) pre-incubated before Suc-LLVY-AM addition and measured after 1 hr by fluorescence based assay. Format: protein-complex assay.
The nature of data set [17]: Inhibition of Pseudomonas aeruginosa ClpP1 expressed in Escherichia coli […] pre-incubated for 10 mins before Suc-LY- AMC addition and measured after 1 hr by fluorescence based assay relative to control. Put shortly: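 PaClpP1 (0.5 μM monomer) in 25 mM Tris-Cl pH 7.5, 150 mM NaCl. Preincubated 10 min at RT with inhibitor, two-fold dilutions over 8 steps from 50 μM. Then 50 μM Suc-LY-AMC, 380/440 nm for 1 h at 37 °C, slopes normalized to DMSO. Thrice, triplicate wells.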

Chain of Coagulation factor X (Homo sapiens) (P00742 41-179 limits assumed): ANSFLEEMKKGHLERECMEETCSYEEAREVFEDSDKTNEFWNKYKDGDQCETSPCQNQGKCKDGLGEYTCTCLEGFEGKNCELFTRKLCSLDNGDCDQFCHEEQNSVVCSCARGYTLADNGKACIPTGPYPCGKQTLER
Chain of Coagulation factor X (Homo sapiens) (P00742 235-488 limits assumed): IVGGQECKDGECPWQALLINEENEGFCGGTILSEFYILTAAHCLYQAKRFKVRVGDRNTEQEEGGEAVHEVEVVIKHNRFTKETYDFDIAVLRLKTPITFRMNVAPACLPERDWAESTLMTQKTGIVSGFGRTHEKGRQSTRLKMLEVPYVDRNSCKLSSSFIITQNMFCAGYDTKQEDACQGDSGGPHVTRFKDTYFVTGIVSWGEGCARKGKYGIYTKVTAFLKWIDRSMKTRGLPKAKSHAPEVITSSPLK

As to `CC(C)C[C@H](NC(=O)[C@H](Cc1ccccc1)NC(=O)c1cnccn1)B(O)O` [BORTEZOMIB], the Activity in [1] worked out at 100%. Also, in [2], the Ratio is 2.2 ×10² /s.M. Further, the pEC50 in data set [3] is 4.63. In addition, the GI50 at 24 h in data set [4] is 101 µM; in data set [5] it was 168 µM. Further, the ΔTm in data set [6] lay within 29.5 to 42.2 °C. Moreover, the inhibition entry in data set [7] was “Dose-dependent effect”. In [8], the pIC50 was 5.28. Further, the inhibition result in the data set with Staphylococcus aureus [9] was “inactive”. Also, the HC50 at 0.25 h in [10] is over 500 µM.
On to `CC(C)C[C@H](NC(=O)CNC(=O)c1cc(Cl)ccc1Cl)B(O)O` [IXAZOMIB], for which the Ratio in data set [2] came to 2.4 ×10² /s.M. Also, in data set [3], the pEC50 was 5.44. For the same compound, the GI50 at 24 h is over 200 µM in data set [4] and 182 µM in [5]. Also, the inhibition result in [7] is “Dose-dependent effect”. This compound also gave a pIC50 in data set [8] of 5.24 to 5.28. The compound further returned an HC50 at 0.25 h in [10] of 408 µM.
On to `CC(C)Cc1ccc(C(C)C(=O)N[C@@H](Cc2c[nH]c3ccccc23)C(=O)N[C@@H](CC(C)C)B(O)O)cc1` (stereo partly specified), for which the Activity in [1] stood at 100%. Also, the Ratio in data set [2] stood at 8 ×10² /s.M. Also, the pEC50 in data set [3] was 5.59. For the same compound, the GI50 at 24 h in [4] is 54.8 µM; in data set [5], 71.2 µM. Besides, the ΔTm in data set [6] fell in the range of 29.5 to 42.2 °C. For the same compound, in the data set with Staphylococcus aureus [11], the “growth inhibition (GI)” value was “inactive”. Further, the inhibition result in [7] was “Dose-dependent effect”. In [8], this compound showed a pIC50 of 5.72. This compound registered an HC50 at 0.25 h in [10] of over 500 µM.
`COc1ccc(C(=O)N[C@@H](Cc2ccccc2)C(=O)N[C@@H](CC(C)C)B(O)O)c(C)c1`: the Activity in [1] was 100%. For the same compound, in data set [2], the Ratio was 9.1 ×10² /s.M. In [3], the pEC50 is 4.83. Also, the GI50 at 24 h in data set [4] and in data set [5] was over 200 µM throughout. Moreover, in [6], the ΔTm lay within 29.5 to 42.2 °C. The inhibition result in data set [7] was “Dose-dependent effect”. In addition, the pIC50 in [8] was 5.82. In addition, in data set [10], the HC50 at 0.25 h is over 500 µM.
Take `COC(=O)c1ccc(OC(=O)CCc2cc(OC)c(OC)c(OC)c2)cc1`: the inhibition result in data set [12] is “Active”. Moreover, the result in data set [6] was inactive.
As for `CC(C)Cc1ccc(C(C)C(=O)N[C@@H](Cc2ccc(O)cc2)C(=O)N[C@@H](CC(C)C)B(O)O)cc1` (stereo partly specified), the inhibition entry in data set [13] and in data set [15] was “inactive” throughout. Moreover, the Activity in [1] was found to be 100%. For the same compound, the Ratio in data set [2] stood at 7.2 ×10² /s.M. In addition, the pIC50 was 4.60 to 5.52 in [14], 5.85 in [8] and 4.60 to 5.52 in data set [17]. In addition, the pEC50 in data set [3] is 5.02. For the same compound, the inhibition entry in [16] was “Active”. Further, the GI50 at 24 h in data set [4] was found to be 117 µM; in data set [5] it was 83 µM. In addition, in [6], the ΔTm was in the range of 29.5 to 42.2 °C. Also, in data set [7], the inhibition entry was “Dose-dependent effect”. The 50% haemolytic concentration (HC50) at 0.25 h in data set [10] is over 500 µM.
As for `COc1ccc(C(=O)N[C@@H](Cc2ccccc2)C(=O)N[C@@H](CC(C)C)B(O)O)cc1`, the inhibition result in data set [13] and in data set [15] was “inactive” in each case. In addition, the Activity in data set [1] amounted to 100%. Also, the Ratio in [2] worked out at 6.7 ×10² /s.M. The pIC50 in data set [14] was 4.60 to 5.52; in [8], 5.72; in data set [17], 4.60 to 5.52. The pEC50 in [3] is 5.48. The inhibition result in [16] is “Active”. For the same compound, the figures for the GI50 at 24 h in data set [4] and in [5] were over 200 µM and 196 µM, respectively. In [6], the ΔTm lay within 29.5 to 42.2 °C. In addition, in [7], the inhibition result was “Dose-dependent effect”. The compound further yielded an HC50 at 0.25 h in [10] of over 500 µM.
